Source: ChEMBL document CHEMBL1811822, “P2-P1' macrocyclization of P2 phenylglycine based HCV NS3 protease inhibitors using ring-closing metathesis” (Bioorg Med Chem, 2011)

molecular target: not listed separately; assay: Inhibition of protease activity of full-length HCV genotype 1a NS3 protease by FRET assay; conditions: not given

Compound | Ki [nM]
CCC[C@@H]1NC(=O)[C@H](NC(=O)[C@@H](NC(=O)OC(C)(C)C)C(C)(C)C)c2ccc(Oc3cc(-c4ccccc4)nc4cc(OC)ccc34)c(c2)/C=C\CC2(CC2)S(=O)(=O)NC1=O | 870
CCC[C@@H]1NC(=O)[C@@H](NC(=O)[C@@H](NC(=O)OC(C)(C)C)C(C)(C)C)c2ccc(Oc3cc(-c4ccccc4)nc4cc(OC)ccc34)c(c2)CCCc2ccccc2S(=O)(=O)NC1=O | 250
CCC[C@@H]1NC(=O)[C@@H](NC(=O)[C@@H](NC(=O)OC(C)(C)C)C(C)(C)C)c2ccc(Oc3cc(-c4ccccc4)nc4cc(OC)ccc34)c(c2)/C=C\CCCS(=O)(=O)NC1=O | 390
CCC[C@@H]1NC(=O)[C@@H](NC(=O)[C@@H](NC(=O)OC(C)(C)C)C(C)(C)C)c2ccc(Oc3cc(-c4ccccc4)nc4cc(OC)ccc34)c(c2)/C=C/CCCS(=O)(=O)NC1=O | 240
CCC[C@@H]1NC(=O)[C@H](NC(=O)[C@@H](NC(=O)OC(C)(C)C)C(C)(C)C)c2ccc(Oc3cc(-c4ccccc4)nc4cc(OC)ccc34)c(c2)/C=C\CCCS(=O)(=O)NC1=O | 760
CCC[C@@H]1NC(=O)[C@@H](NC(=O)[C@@H](NC(=O)OC(C)(C)C)C(C)(C)C)c2ccc(Oc3cc(-c4ccccc4)nc4cc(OC)ccc34)c(c2)/C=C/CCCCS(=O)(=O)NC1=O | 940
CCC[C@@H]1NC(=O)[C@H](NC(=O)[C@@H](NC(=O)OC(C)(C)C)C(C)(C)C)c2ccc(Oc3cc(-c4ccccc4)nc4cc(OC)ccc34)c(c2)/C=C/CCCCS(=O)(=O)NC1=O | 710
CCC[C@@H]1NC(=O)[C@@H](NC(=O)[C@@H](NC(=O)OC(C)(C)C)C(C)(C)C)c2ccc(Oc3cc(-c4ccccc4)nc4cc(OC)ccc34)c(c2)/C=C\CCCCS(=O)(=O)NC1=O | 320
CCC[C@@H]1NC(=O)[C@@H](NC(=O)[C@@H](NC(=O)OC(C)(C)C)C(C)(C)C)c2ccc(Oc3cc(-c4ccccc4)nc4cc(OC)ccc34)c(c2)CCCCCCS(=O)(=O)NC1=O | 570
CCC[C@@H]1NC(=O)[C@@H](NC(=O)[C@@H](NC(=O)OC(C)(C)C)C(C)(C)C)c2ccc(Oc3cc(-c4ccccc4)nc4cc(OC)ccc34)c(c2)C/C=C/CCS(=O)(=O)NC1=O (mixture of isomers) | 470

Second part, the compound after the results:

Ki [nM] | Compound
190 | CCC[C@@H]1NC(=O)[C@@H](NC(=O)[C@@H](NC(=O)OC(C)(C)C)C(C)(C)C)c2ccc(Oc3cc(-c4ccccc4)nc4cc(OC)ccc34)c(c2)/C=C\Cc2ccccc2S(=O)(=O)NC1=O
170 | CCC[C@@H]1NC(=O)[C@@H](NC(=O)[C@@H](NC(=O)OC(C)(C)C)C(C)(C)C)c2ccc(Oc3cc(-c4ccccc4)nc4cc(OC)ccc34)c(c2)/C=C\c2ccccc2S(=O)(=O)NC1=O
150 | CCC[C@@H]1NC(=O)[C@@H](NC(=O)[C@@H](NC(=O)OC(C)(C)C)C(C)(C)C)c2ccc(Oc3cc(-c4ccccc4)nc4cc(OC)ccc34)c(c2)/C=C/c2ccccc2S(=O)(=O)NC1=O
110 | CCC[C@@H]1NC(=O)[C@@H](NC(=O)[C@@H](NC(=O)OC(C)(C)C)C(C)(C)C)c2ccc(Oc3cc(-c4ccccc4)nc4cc(OC)ccc34)c(c2)/C=C\CC2(CC2)S(=O)(=O)NC1=O
137 | CCC[C@@H]1NC(=O)[C@@H](NC(=O)[C@@H](NC(=O)OC(C)(C)C)C(C)(C)C)c2ccc(Oc3cc(-c4ccccc4)nc4cc(OC)ccc34)c(c2)/C=C\CCS(=O)(=O)NC1=O
222 | CCC[C@@H]1NC(=O)[C@@H](NC(=O)[C@@H](NC(=O)OC(C)(C)C)C(C)(C)C)c2ccc(Oc3cc(-c4ccccc4)nc4cc(OC)ccc34)c(c2)C/C=C/CS(=O)(=O)NC1=O

test system: Hepatitis C virus; assay: Antiviral activity against HCV; format: functional, organism-based, Hepacivirus hominis; conditions: not given

Compound | EC50 [nM]
COc1ccc2c(O[C@@H]3C[C@H]4C(=O)N[C@]5(C(=O)O)C[C@H]5/C=C\CCCCC[C@H](NC(=O)OC5CCCC5)C(=O)N4C3)cc(-c3csc(NC(C)C)n3)nc2c1 [CILUPREVIR] | 350
CC(C)(C)OC(=O)N[C@H]1CCCCC/C=C\[C@@H]2C[C@@]2(C(=O)NS(=O)(=O)C2CC2)NC(=O)[C@@H]2C[C@@H](OC(=O)N3Cc4cccc(F)c4C3)CN2C1=O [DANOPREVIR] | 0.6

molecular target: not listed separately; assay: Inhibition of HCV NS3 protease; design: species or system Hepacivirus hominis; conditions: not given
Method in brief: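 Full-length NS3 protein (protease–helicase/NTPase domains) from HCV genotype 1a, wild-type, with a 16-residue NS4A activating-region peptide. Protease activity was read by FRET. Enzyme at 1 nM was incubated 10 min at 30 °C in 50 mM HEPES, pH 7.5. Ki values were derived and reported with standard deviation.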

Ki [nM] | Compound
63 | C=CCCCS(=O)(=O)NC(=O)[C@H](CCC)NC(=O)[C@@H](NC(=O)[C@@H](NC(=O)OC(C)(C)C)C(C)(C)C)c1ccc(Oc2cc(-c3ccccc3)nc3cc(OC)ccc23)c(C=C)c1
48 | C=CCCCS(=O)(=O)NC(=O)[C@H](CCC)NC(=O)[C@H](NC(=O)[C@@H](NC(=O)OC(C)(C)C)C(C)(C)C)c1ccc(Oc2cc(-c3ccccc3)nc3cc(OC)ccc23)c(C=C)c1
40 | COc1ccc2c(O[C@@H]3C[C@H]4C(=O)N[C@]5(C(=O)O)C[C@H]5/C=C\CCCCC[C@H](NC(=O)OC5CCCC5)C(=O)N4C3)cc(-c3csc(NC(C)C)n3)nc2c1 [CILUPREVIR]

test system: Hepatitis C virus; assay: Antiviral activity against HCV 1b infected in human HuH7 cells assessed as inhibition of viral replication by luciferase assay; format: functional, organism-based, Hepacivirus hominis; conditions: genotype 1b, Huh-7

EC50 [nM] | Compound
6000 | CCC[C@@H]1NC(=O)[C@@H](NC(=O)[C@@H](NC(=O)OC(C)(C)C)C(C)(C)C)c2ccc(Oc3cc(-c4ccccc4)nc4cc(OC)ccc34)c(c2)/C=C/CCCS(=O)(=O)NC1=O
